Source: PubChem BioAssay (several laboratories)
Hits are enriched below; roughly 2.2% of the tested compounds scored in any of these assays.
Ba/F3 V617F tox = lowers viability of Ba/F3 cells expressing EpoR and JAK2V617F. ATP luminescence. inhibition, % at 5.6 µM. 220,000 compounds, 1.1% hits. AID 1446;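 active = inhibition above the campaign mean plus 3 SD over all tested compounds, cut at about 24% in these data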;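 note: cytokine-independent growth of Ba/F3 cells driven by EpoR plus mutant JAK2; 0% = DMSO-treated cells and 100% = JAK inhibitor I control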
b-catenin transl = modulators of beta-catenin nuclear translocation; 190,000 compounds, 0.3% hits; nuclear translocation activity, % at 5 µM; HeLa beta-catenin nuclear translocation, immunofluorescence imaging;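 active = nuclear translocation activity above 50% at 5 µM, with a well cell count of 50 or more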;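 note: per-cell ratio of nuclear to cytoplasmic median beta-catenin stain intensity; plate controls were DMSO negative control for no effect and GSK-3 inhibitor IX positive control for full effect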
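System: HeLa cells, endogenous beta-catenin; compound dosing: 5 µM primary single dose, 0.1% DMSO, 0.02–20 µM confirmation series; incubation: 24 h compound exposure at 37°C, 5% CO2; signal: beta-catenin immunofluorescence imaging with DAPI; evaluation: % activation, nuclear-to-cytoplasmic median beta-catenin signal ratio per cell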
APP transl inh = APP translation inhibition; inhibition, % at 2 µM; SH-SY5Y APP 5'UTR-luciferase reporter, luminescence; 190,000 compounds, 0.82% hits; AID 1285;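 active = inhibition above a set limit, derived from the sample mean plus 3 SD, cut at about 45% in these data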
MT stabilizer = stabilizes microtubules in HeLa cells. HeLa tubulin immunostaining HCS, 24 h; share of cells brighter than vehicle mean+2SD. % tubulin-high responders, % at 10 µM. 200,000 compounds, 0.83% hits. AID 2205;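 active = plate Z-score above 3 for both tubulin-high and condensed-nucleus cell shares, with cell loss under 80%, at 10 µM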;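 note: anti alpha tubulin signal scored within the nucleus-defined area of each cell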
BaF3 parental = parental Ba/F3 viability inhibition as JAK2V617F counter-screen; CellTiter-Glo ATP luminescence; inhibition, % at 5.6 µM; 220,000 compounds, 1.1% hits; AID 1486;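 active = inhibition above a per-campaign cutoff, the mean inhibition of all tested compounds plus 3 SD, cut at about 27% in these data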;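 note: 0% = DMSO wells and 100% = JAK Inhibitor I control wells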
IEC-6 tox = kills IEC-6 intestinal cells in KLF5 counter-screen | IEC-6 cytotoxicity, luminescence viability | inhibition, % at 5 µM | 290,000 compounds, 0.78% hits | AID 1825;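 note: 0% = plate median of test compound wells and 100% = cytotoxic reference compound wells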
IEC-6 cytotox cf = IEC-6 cytotoxicity, confirmation assay; AID 1907; 1,900 compounds, 63% hits; IEC-6 rat intestinal epithelial viability, luminescence; inhibition, % at 5 µM; shares compounds with IEC-6 tox;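 note: 0% = vehicle and 100% = reference cytotoxic drug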
* marks the source's active call; other numbers are inactive results; . = not tested or not shown; ! = not active in a repeat. Cut-off read from the data, not from the text of the source, unless noted: active = inhibition above about 22%; inactive = the rest.

SMILES | Ba/F3 V617F tox | b-catenin transl | APP transl inh | MT stabilizer | BaF3 parental | IEC-6 tox | IEC-6 cytotox cf
Cc1ccc(/C=N/NC(=O)c2cc(-c3ccncc3)nc3ccccc23)o1 | . | . | . | . | . | 65.2* | 45.3*
Cc1nnc(NC(=O)c2nc(S(=O)(=O)Cc3ccccc3)ncc2Cl)s1 | . | . | . | . | . | 33.7* | -3.8
COc1cc(/C=N/Nc2snc(SC)c2C#N)ccc1O | 73.3* | 23.5 | 82.9* | 49.1* | 61.5* | 45.1* | 44.9*
Cc1ccccc1N(C)C(=O)C1CCCN(c2ncnc3c2nc2n3CCCCC2)C1 (centres undefined) | . | . | . | . | . | 2.4 | .
COc1cccc(CNC(=O)c2nnn(CC(=O)Nc3ccc(Br)cc3)c2N)c1 | . | . | . | . | . | 34.4* | 18.4
O=C(c1ccccc1-c1ccccc1)N1CCN(c2ccccn2)CC1 | 75.0* | 65.9* | 46.5* | 42.8* | 55.0* | 33.5* | 38.6*
CCCCNc1nc2c(c(=O)n(C)c(=O)n2C)n1CCC | . | -1.3 | . | . | . | . | .
Cc1ccc2ncnc(Nc3cccc([N+](=O)[O-])c3)c2c1 | . | . | . | . | . | 30.9* | 63.1*
COc1ccccc1-c1cc(C(=O)N/N=C/c2sccc2C)c2ccccc2n1 | -0.1 | 1.5 | 5.1 | 2.5 | 3.5 | -3.9 | .
Cc1ccc(NC(=O)c2cc(S(=O)(=O)N3CCOCC3)cs2)cc1 | . | . | . | . | . | 96.9* | 4.1
Cn1cc([N+](=O)[O-])c(C(=O)Nc2nc(-c3ccc(Cl)cc3)cs2)n1 | 4.5 | 6.9 | 95.9* | 50.5 | 28.3* | 36.6* | 56.4*
CC(C)(C)c1ccc(OCC(=O)N(Cc2cccs2)C2CCS(=O)(=O)C2)cc1 (centres undefined) | . | . | . | . | . | 2.2 | .
CS(=O)(=O)c1ncc(Cl)c(C(=O)Nc2ccc(N3CCOCC3)cc2)n1 | 8.5 | 2.6 | 44.3 | 2.4 | 3.1 | -2.0 | .
CS(=O)(=O)c1sc(C#N)c2c1C(=O)CC(c1ccccc1)C2 (centres undefined) | 99.0* | -3.3 | . | . | 91.8* | 75.2* | 19.6
O=c1[nH]c(-c2ccccn2)nc(C(F)(F)F)c1Br | 9.2 | -2.2 | 6.2 | 5.1 | 27.6* | 68.1* | 24.4*
O=C(Nc1cc(-c2nc3ncccc3o2)ccc1Cl)c1ccc([N+](=O)[O-])o1 | . | . | . | . | . | 93.2* | 30.5*
Cc1c(/C=N/Nc2nc3ccccc3[nH]2)c2ccccc2n1C | -1.2 | -0.9 | . | . | -0.9 | 18.0 | .
Cc1ccc(Nc2nc(N/N=C/c3c[nH]c4ccccc34)nc(N3CCOCC3)n2)cc1 | 80.2* | 16.5 | 31.8 | 6.6 | 61.7* | 90.1* | 93.9*
Cc1onc(-c2ccc(Cl)cc2Cl)c1-c1csc(COc2ccccc2)n1 | -1.2 | 9.2 | . | . | -4.5 | 2.6 | .
COc1cccc2cc(C(=O)C3=C(O)C(=O)N(c4cc(C)on4)C3c3cccs3)oc12 (centres undefined) | . | . | . | . | . | -2.8 | .
CC(=O)NC(Nc1c(C)n(C)n(-c2ccccc2)c1=O)C(Cl)(Cl)Cl (centres undefined) | 4.2 | -1.2 | -9.5 | 2.2 | 6.7 | 3.0 | .
COC(=O)c1cc(C(=O)N2CCOCC2)cc([N+](=O)[O-])c1 | -0.9 | 0.5 | -18.0 | 2.3 | 5.4 | -0.8 | .
COc1cc(/C=N/Nc2nc(=O)[nH]nc2C)cc([N+](=O)[O-])c1O | -4.4 | 1.1 | . | . | 0.1 | 2.4 | .
COc1ccccc1C(=O)Nc1ccc2c(c1)nc(CCNC(=O)c1ccco1)n2C | . | . | . | . | . | 69.3* | 53.3*
CC1CCC(C(C)C)C(OC(=O)Cn2c(-c3ccccc3)[n+](C)c3ccccc32)C1 (centres undefined) | 100.5* | -7.0 | -19.4 | 3.6 | 93.4* | 27.6*! | 17.9
SMILES | Ba/F3 V617F tox | b-catenin transl | APP transl inh | MT stabilizer | BaF3 parental | IEC-6 tox | IEC-6 cytotox cf
CCOc1ccc(Nc2cc(C)nc(-n3nc(C)cc3C)n2)cc1 | 77.3* | 86.8* | 95.9* | 16.1 | 81.2* | 84.5* | 52.1*
O=C(Nc1cccc2ccccc12)c1ccc([N+](=O)[O-])o1 | . | . | . | . | . | 95.7* | 22.1*
CCOc1ccccc1C(=O)N1CCN(c2cccc(Cl)c2)CC1 | 89.3* | 68.6* | 94.5* | 14.8* | 85.1* | 91.8* | 66.5*
CN(C)c1ccc(N=C/C=C2\N(C)c3ccccc3C2(C)C)cc1 | 2.4 | . | -142.8 | 0.9 | 10.6 | 2.6 | .
O=C(OCC(=O)N1CCCC1=O)c1cccc([N+](=O)[O-])c1 | . | . | . | . | . | -1.8 | .
CC(=O)/C(C#N)=C1\NC(=O)C(Cc2ccccc2)S1 (centres undefined) | -0.7 | -3.0 | 5.3 | 2.3 | 1.6 | 75.9* | 51.4*
CCN(CC(=O)Nc1ccc(C(=O)Nc2ccc(OC)cc2)cc1)Cc1nc2ccccc2c(=O)[nH]1 | -1.9 | -0.2 | . | . | 2.3 | 12.7 | .
CC(C)Oc1ccc(CN2CCCC(CO)(Cc3ccccc3)C2)cc1CO (centres undefined) | . | . | . | . | . | 2.3 | .
